From PubChem BioAssay
FLuc inhib CS: firefly luciferase enzyme inhibitors, primary screen, artefact control for luciferase-based inhibitor screens, biochemical, luminescence, ATPLite; 10 min; AID 1006, 2008; 1.5% of 200,000 active; inhibition, % at 10 µM;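 active = inhibition above about 50% when tested at 10 µM, limit read from the data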
Target sequence (P08659 whole entry, looked up): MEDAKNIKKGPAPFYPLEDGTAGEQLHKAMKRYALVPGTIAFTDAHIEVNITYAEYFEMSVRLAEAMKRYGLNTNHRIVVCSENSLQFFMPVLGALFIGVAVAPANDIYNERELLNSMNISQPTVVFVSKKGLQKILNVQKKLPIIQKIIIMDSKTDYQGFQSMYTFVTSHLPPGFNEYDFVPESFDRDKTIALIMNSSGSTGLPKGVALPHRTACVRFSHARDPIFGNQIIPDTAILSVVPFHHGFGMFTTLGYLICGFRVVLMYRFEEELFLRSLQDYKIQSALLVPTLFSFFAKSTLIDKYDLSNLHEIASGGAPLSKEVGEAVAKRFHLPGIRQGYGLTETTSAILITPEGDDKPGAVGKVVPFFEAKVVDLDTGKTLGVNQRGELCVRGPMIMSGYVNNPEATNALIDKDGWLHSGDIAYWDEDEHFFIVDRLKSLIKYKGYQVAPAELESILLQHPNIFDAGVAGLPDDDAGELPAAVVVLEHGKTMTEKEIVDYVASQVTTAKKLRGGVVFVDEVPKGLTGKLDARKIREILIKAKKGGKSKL
STAT1 act: STAT1 signaling activators, primary screen, cell-based, HTS, luciferase reporter; activation (% of control), % at 5.5 µM; 2.6% of 200,000 active; AID 932, 2007; NIH 3T3 STAT1-luciferase reporter, IFN-gamma, luminescence; 100% = IFN-gamma alone, no compound;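 active = activation above the screen-wide mean activation plus 3 SD, cut at about 130% in these data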
FLuc act counter: FLuc activators, initial screening, artefact control for FLuc-dependent activation tests, biochemical, ATPlite luminescence; ATPlite luciferase biochemical, 10 min; 0 = ATP-free wells, 1 = DMSO control; AID 1027, 2008; 200,000 tested, under 10 active; Luciferin 4-monooxygenase (Photinus pyralis), P08659; activation factor at 10 µM;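 active = luciferase activation factor, scaled between plate controls, of at least 2 with compound at 10 µM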
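Assay system: Luciferase/luciferin detection reagent, cell-free biochemical luciferase assay / Also added: ATP substrate / Schedule: 10 min at ambient temperature / Measured by: luminescence measurement of luciferase light output / Benchmarks: low control with PBS replacing ATP, high control enzyme plus ATP without compound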
APP 5'UTR act: activators of APP 5'UTR luciferase reporter, primary screen, SH-SY5Y cells; SH-SY5Y APP 5'UTR luciferase reporter, luminescence; zero percent = DMSO vehicle wells; activation, % at 2 µM; 1% of 190,000 active; AID 1276, 2008;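 active = activation above a set limit, based on mean plus 3 SD of controls, cut at about 140% in these data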
NF-kB expr up: activators of NF-kB expression in neurons, primary screen, cell-based, HTS. human neuronal cells, NF-kB reporter expression; stronger effect = higher value. fold change at 12.5 µM. 1.6% of 190,000 active; in the data active = fold change above about 3.3
A number is an active result; - = inactive; . = not tested or not shown. Shown are actives, neighbours in structure and some others; about 4.3% of the full set was active somewhere.

SMILES	FLuc inhib CS	STAT1 act	FLuc act counter	APP 5'UTR act	NF-kB expr up
O=C(N/N=C\c1ccc(Oc2ccccc2)cc1)c1csnn1	-	137	-	-	7.5
COc1cc(C(=O)Nc2ccc(N(C)C)cc2)cc(OC)c1OC	-	133.2	-	-	-
COc1ccc(NC2CS(=O)(=O)CC2NCc2ccccc2)cc1 (stereo unspecified)	-	-	-	-	-
N#C/C(=C\c1ccc(Sc2ccccc2)o1)c1nc2ccccc2[nH]1	-	-	-	139	-
C/C(=N\Nc1nccnc1Cl)c1ccc(F)cc1	-	134	-	-	-
O=C(c1ccc([N+](=O)[O-])c(CS(=O)(=O)c2ccc(Cl)cc2)c1)N1CCCC1	-	-	-	-	-
CCCCn1c(N)c(N(CCOC)C(=O)CN2c3ccccc3CC2C)c(=O)[nH]c1=O (stereo unspecified)	-	-	-	-	-
Nc1[nH]n(-c2ccccc2)c(=O)c1N=Nc1ccccc1[N+](=O)[O-]	-	139	-	-	-
Cc1cccc(NC(=O)Nc2ccc(C)c(C)c2)n1	-	129.2	-	-	-
CC(=O)c1cnc2cc(-c3ccc(C)cc3)nn2c1C	-	137	-	-	6.6
CSc1nsc2nc(=O)c(/C=C3\C(C)=Nc4ccccc43)c(N)n12	-	-	-	-	-
c1ccc(-c2noc(CC3CCCCC3)n2)nc1	52	133	-	-	-
CCC1=NN2C(=N)/C(=C\c3ccc(OCc4cc(=O)n5nc(CC)sc5n4)c(OC)c3)C(=O)N=C2S1	-	-	-	-	-
COCCN(CCOC)C(=O)c1cc2sc3ccccc3c2s1	-	-	-	-	-
Cc1ccc(-c2noc(CSc3nnc(-c4ccncc4)n3-c3ccc(C)cc3)n2)cc1	-	-	-	-	-
Cc1cccc(/C(N)=N/OC(=O)N2CCOCC2)c1	-	-	-	-	-
O=C(c1ccc(NC(=S)Nc2ccc(Cl)c(Cl)c2)cc1)N1CCCC1	-	-	-	-	-
Cc1ccc(-n2[nH]c(C)c(CCC#N)c2=O)cc1	-	-	-	-	-
COc1ccc(Cl)cc1NC(=O)CN1C(=O)CC(C)S(=O)(=O)c2ccccc21 (stereo unspecified)	-	-	-	-	-
CC(CCc1ccccc1)NC(=O)CNC(=S)N(Cc1cccs1)C1CCCC1 (stereo unspecified)	-	-	-	-	-
CC1(C)CC(=O)c2sc(NC(=O)c3ccccc3)nc2C1	87.7	-	-	170.5	3.55
Cc1cc(=O)cc(C)n1-c1ccc(F)cc1F	-	-	-	-	-
Cc1cc(C(=O)Nc2sc3c(c2C#N)CCC(C)C3)no1 (stereo unspecified)	72.5	138.7	-	-	-
COc1ccc2c(c1)O/C(=C\c1sccc1C)C2=O	86	-	-	-	-
O=C1/C(=C\c2cccnc2)CCc2ccccc21	63	-	-	-	-
SMILES	FLuc inhib CS	STAT1 act	FLuc act counter	APP 5'UTR act	NF-kB expr up
O=C(CCc1nnc(C2(c3ccc(Cl)cc3)CCC2)o1)NCCCn1cccn1	-	-	-	-	-
O=C(Nc1ccc(-c2ccc3nncn3n2)cc1)C1CCCC1	52	-	-	-	-
COc1ccc2nc(C(C)O)[nH]c2c1 (stereo unspecified)	-	-	-	-	-
COc1ccc(-c2noc(-c3ccccc3Cl)n2)cc1OC	-	143	-	-	4.9
O=S(=O)(Nc1nc2c(s1)CCCC2)c1ccc(F)cc1	-	-	-	-	-
Cc1cccc(-c2noc(-c3ccc(Cl)cc3[N+](=O)[O-])n2)c1	-	-	-	178	5.3
COc1ccccc1NC(=O)c1csc2c1CCCC2	-	-	-	-	-
COc1ccc(NC(=O)/C(C#N)=C\C=C\c2ccco2)cc1	-	-	-	-	-
CCOCCCNc1nc(C)nc2c1nnn2Cc1c(F)cccc1Cl	-	-	-	-	-
Cc1nn(-c2ccccc2)c(Cl)c1/C=N/NC(=O)c1ccc(NS(=O)(=O)c2cccs2)cc1	70.9	136.9	-	-	-
Cc1ccc(C)c(NC2=C(Cl)C(=O)OC2OC(C)C)c1 (stereo unspecified)	-	-	-	-	-
CN(C)c1cc(N/N=C/c2ccc(Cl)cc2)nc(N(C)C)n1	-	-	-	-	-
CCCCc1nc2ccccc2n2cc3c(=O)n(C)c(=O)n(C)c3c12	.	-	.	-	.
O=C(CSc1ccccn1)C12CC3CC(CC(C3)C1)C2	-	-	-	-	-
CC(=O)c1ccc(N2CCN(C(=O)c3ccc(Cn4c(=S)[nH]c5ccc(N6CCOCC6)cc5c4=O)cc3)CC2)cc1	-	-	-	-	-
O=C(c1cc2ccccc2o1)c1cccs1	-	145	-	.	-
O=C(Nc1cccc(-c2nc3ccccc3[nH]2)c1)c1ccco1	-	-	-	-	-
Cc1ccc(SCc2nc3ccccc3[nH]2)cc1	54	-	-	-	-
CCOc1ccc(NC(=O)NC(=O)N(C(C)C)S(C)(=O)=O)cc1	-	-	-	-	-
O=c1nc2c(-c3ccccc3F)n[nH]n2c2ccccc12	-	134	-	-	-
O=C(COC(=O)c1ccc2ccccc2n1)c1ccccc1	60	-	-	-	-
Cc1ncoc1C(=O)Nc1cccc(Cl)c1	-	-	-	-	-
O=C(c1ccco1)n1nc(-c2ccc(Cl)cc2)nc1NCc1ccco1	-	-	-	-	-
CSCCC(NC(=O)c1ccccc1C)C(=O)O (stereo unspecified)	-	-	-	-	-
CCCn1nnc(NC(=O)c2ccc(Cl)cc2Cl)n1	-	130.9	-	-	-
SMILES	FLuc inhib CS	STAT1 act	FLuc act counter	APP 5'UTR act	NF-kB expr up
COc1ccc2[nH]c(-c3ccc(C)cc3)cc(=O)c2c1	93	-	-	-	4.2
N#Cc1cc2c(nc1SCc1nc3ccccc3[nH]1)CCC2	78	-	-	248	-
CCOC(=O)c1cnn(-c2ccc(C(F)(F)F)cn2)c1N	-	145	-	-	-
O=C(COC(=O)/C=C/c1ccc([N+](=O)[O-])cc1)NC(c1ccccc1)c1ccccc1	-	-	-	-	-
CC(=O)NC1=NN(C(C)=O)C(c2ccc(C)cc2)S1 (stereo unspecified)	-	-	-	-	-
Cc1cc(C)c(C#N)c(SCc2ccc(F)cc2)n1	-	-	-	-	-
O=C(Nc1ccc2c(c1)OCCO2)c1cccc2nc3ccccc3nc12	-	-	-	-	-
CC(=O)Nc1ccc2oc(C)nc2c1	-	-	-	-	-
NNc1nc(-c2ccccc2)nc2sc3c(c12)CCCC3	84	140	-	171	-
COc1ccc(N2CCN(C(=O)CSc3nc4[nH]ncc4c(=O)n3-c3ccc(Br)cc3)CC2)cc1	-	-	-	-	3.3
c1ccc(Cc2nc(-c3ccccn3)no2)cc1	-	-	-	-	-
Cc1c(C(=O)N2CCOCC2)sc2nc(-c3ccccc3)cn12	-	134	-	-	-
CCc1nnc(NC(=O)c2ccc3nc(CC)c(CC)nc3c2)s1	-	-	-	-	-
